Measured values reported in ChEMBL document CHEMBL4028903 (J Med Chem, 2017).
Values after ≈ are worked out from the molar mass of the structure shown. Active and inactive are the calls of the source. The calls are words filed in the database; no cut-off is given here.

Columns and labels:
[1] = target: T1, G-protein coupled bile acid receptor 1 (Mus musculus, UniProt Q80SS6); assay: Agonist activity at mouse TGR5
T1 sequence (Q80SS6 whole entry): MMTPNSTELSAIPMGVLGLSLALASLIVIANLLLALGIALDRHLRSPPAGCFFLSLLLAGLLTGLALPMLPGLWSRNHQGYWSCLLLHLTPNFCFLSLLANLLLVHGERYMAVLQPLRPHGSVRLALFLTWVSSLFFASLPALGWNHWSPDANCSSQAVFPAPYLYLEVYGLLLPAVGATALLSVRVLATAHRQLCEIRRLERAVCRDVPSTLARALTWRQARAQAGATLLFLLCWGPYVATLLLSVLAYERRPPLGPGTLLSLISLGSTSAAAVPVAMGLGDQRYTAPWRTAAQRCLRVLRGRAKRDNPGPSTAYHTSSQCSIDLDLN

[2] = target: T2, G-protein coupled bile acid receptor 1 (Homo sapiens, UniProt Q8TDU6); assay: Agonist activity at human TGR5 relative to control; details: read-out: Efficacy
T2 sequence (Q8TDU6 whole entry): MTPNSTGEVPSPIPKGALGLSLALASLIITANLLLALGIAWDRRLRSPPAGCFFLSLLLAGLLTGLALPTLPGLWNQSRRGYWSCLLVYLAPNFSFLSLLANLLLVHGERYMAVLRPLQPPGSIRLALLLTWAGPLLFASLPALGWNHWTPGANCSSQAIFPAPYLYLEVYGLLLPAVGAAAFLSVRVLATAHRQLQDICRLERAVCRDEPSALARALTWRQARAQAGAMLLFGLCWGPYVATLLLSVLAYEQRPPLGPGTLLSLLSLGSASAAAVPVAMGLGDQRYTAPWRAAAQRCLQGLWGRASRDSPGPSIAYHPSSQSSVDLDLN

[3] = target: T2, G-protein coupled bile acid receptor 1; assay: Agonist activity at human TGR5
[4] = Extraction ratio in rat liver microsomes; type: ADME, microsome; details: read-out: ERH
[5] = Volume of distribution at steady state in rat at 3 mg/kg, iv by LC-MS/MS analysis; type: ADME, organism-based; details: in vivo, read-out: Vdss
Procedure, shortened: (§1)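 Rats were dosed IV as a solution in 75% PEG300:25% D5W, or orally as a suspension in 0.5% methylcellulose, 0.5% Tween80 and 99% water.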

[6] = Clearance in rat at 3 mg/kg, iv by LC-MS/MS analysis; type: ADME, organism-based; details: in vivo; procedure, shortened: as §1
[7] = Extraction ratio in human liver microsomes; type: ADME, microsome; details: read-out: ERH
[8] = Cmax in rat at 10 mg/kg, po administered via gavage by LC-MS/MS analysis; type: ADME, organism-based; set-up: dose 10 mg/kg, route oral; details: in vivo; procedure, shortened: as §1
[9] = target: T3, Bile acid receptor (Homo sapiens, UniProt Q96RI1); assay: Agonist activity at recombinant human GST-tagged FXR ligand binding domain (193 to 472 residues) expressed in baculovirus infected insect cells assessed as induction of interaction with biotin labelled SRC-1 after 1 hr by HTRF assay
T3 sequence (Q96RI1 whole entry): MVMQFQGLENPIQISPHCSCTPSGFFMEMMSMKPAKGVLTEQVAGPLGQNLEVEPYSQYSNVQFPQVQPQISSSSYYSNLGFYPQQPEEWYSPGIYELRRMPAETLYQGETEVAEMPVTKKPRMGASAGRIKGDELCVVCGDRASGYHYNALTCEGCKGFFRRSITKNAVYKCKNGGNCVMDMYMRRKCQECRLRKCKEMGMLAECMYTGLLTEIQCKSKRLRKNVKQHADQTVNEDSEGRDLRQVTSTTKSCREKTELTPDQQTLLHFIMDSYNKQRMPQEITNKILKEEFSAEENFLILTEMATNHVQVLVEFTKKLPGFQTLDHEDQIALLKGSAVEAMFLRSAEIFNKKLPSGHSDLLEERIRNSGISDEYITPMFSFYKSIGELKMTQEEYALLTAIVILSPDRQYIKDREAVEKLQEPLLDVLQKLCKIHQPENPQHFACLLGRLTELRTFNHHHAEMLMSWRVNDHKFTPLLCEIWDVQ

[10] = Solubility of the compound in fasted state simulated intestinal fluid at pH 6.8; type: physicochemical
[11] = target: T3, Bile acid receptor; assay: Agonist activity at human FXR expressed in HEK293T cells assessed as BSEP promoter driven cellular transcriptional activity after 24 hrs by luciferase reporter gene assay; type: cell-based, HEK-293T
[12] = Oral bioavailability in rat at 10 mg/kg administered via gavage by LC-MS/MS analysis; type: ADME, organism-based; details: in vivo; procedure, shortened: as §1
[13] = Terminal half life in rat at 3 mg/kg, iv by LC-MS/MS analysis; type: ADME, organism-based; details: in vivo, read-out: beta t1/2 (converted); procedure, shortened: as §1
[14] = AUC in rat at 10 mg/kg, po administered via gavage by LC-MS/MS analysis; type: ADME, organism-based; details: in vivo; procedure, shortened: as §1
[15] = Dissociation constant, pKa of compound; type: physicochemical
[16] = test system: Rattus norvegicus; assay: In vivo agonist activity at FXR in po dosed Sprague-Dawley rat assessed as induction of SHP mRNA level in liver administered as single dose after 7 hrs post dose by qPCR analysis; type: functional, organism-based
[17] = test system: Rattus norvegicus; assay: In vivo agonist activity at FXR in po dosed Sprague-Dawley rat assessed as induction of BSEP mRNA level in liver administered as single dose after 7 hrs post dose by qPCR analysis; type: functional, organism-based
[18] = test system: Rattus norvegicus; assay: In vivo agonist activity at FXR in po dosed Sprague-Dawley rat assessed as induction of BSEP mRNA level in liver administered as single dose measured 7 hrs post dose by qPCR analysis
[19] = test system: Rattus norvegicus; assay: In vivo agonist activity at FXR in Sprague-Dawley rat assessed as induction of FGF15 mRNA level in ileum at 0.3 mg/kg, po administered as single dose after 7 hrs post dose by qPCR analysis; type: functional, organism-based
[20] = test system: Rattus norvegicus; assay: In vivo agonist activity at FXR in po dosed Sprague-Dawley rat assessed as induction of SHP mRNA level in ileum administered as single dose measured 7 hrs post dose by qPCR analysis; type: functional, organism-based
[21] = test system: Rattus norvegicus; assay: In vivo agonist activity at FXR in Sprague-Dawley rat assessed as induction of SHP mRNA level in ileum at 0.3 mg/kg, po administered as single dose after 7 hrs post dose by qPCR analysis; type: functional, organism-based
[22] = test system: Rattus norvegicus; assay: In vivo agonist activity at FXR in Sprague-Dawley rat assessed as induction of SHP mRNA level in liver at 1 mg/kg, po administered as single dose after 7 hrs post dose by qPCR analysis relative to control; type: functional

Structure (SMILES)	hepatic extraction ratio [4]	Vd [5] [L/kg]	clearance [6] [mL/min/kg]	hepatic extraction ratio [7]	Cmax [8] [nM]	EC50 [9] [nM]	solubility [10] [µM]	EC50 [11] [nM]	bioavailability [12] [%]	half-life [13] [h]	AUC [14] [µM·h]	pKa [15]	other results
CC[C@H]1[C@@H](O)[C@@H]2[C@H](CC[C@]3(C)[C@@H]([C@H](C)CCC(=O)O)CC[C@@H]23)[C@@]2(C)CC[C@@H](O)C[C@@H]12 [OBETICHOLIC ACID]	–	–	–	–	–	–	–	–	–	–	–	–	EC50 [1]: 5740 nM
CC[C@H]1[C@@H](O)[C@H]2[C@@H]3CC[C@H]([C@H](C)CCC(=O)NCC(=O)O)C3(C)CC[C@@H]2[C@@]2(C)CC[C@@H](O)C[C@@H]12 (single isomer, unassigned)	–	–	–	–	–	–	–	–	–	–	–	–	EC50 [1]: 637 nM; Emax [2]: 101%; EC50 [3]: 315 nM
O=C(O)c1ccc2nc(N3CCC(OCc4c(-c5c(Cl)cccc5Cl)noc4C4CC4)CC3)sc2c1	0.58	0.55	50	0.81	44	8.3	61 (≈ 33.2 µg/mL)	9.5	6	0.34	0.39	–	–
O=C(O)c1cc(F)c2nc(N3C4CCC3CC(OCc3c(-c5ccccc5C(F)(F)F)noc3C3CC3)C4)sc2c1 (stereo not given)	0.19	0.6	11	0.36	2110	0.46	510 (≈ 300 µg/mL)	0.54	14	1.8	3.64	4	Activity [16]: Dose-dependent effect; Activity [17]: Dose-dependent effect; Activity [18]: Dose-dependent effect; Activity [19]: Active; Activity [20]: Dose-dependent effect; Activity [21]: Active; fold change (FC) [22]: 6
O=C(O)c1ccc2nc(N3CCCC(OCc4c(-c5ccccc5OC(F)(F)F)noc4C4CC4)CC3)sc2c1 (stereo not given)	0.75	–	–	0.89	–	4.2	126 (≈ 72.3 µg/mL)	6.6	–	–	–	–	–
CC[C@H]1[C@@H](O)[C@H]2[C@@H]3CC[C@H]([C@H](C)CCC(=O)NCCS(=O)(=O)O)C3(C)CC[C@@H]2[C@@]2(C)CC[C@@H](O)C[C@@H]12 (single isomer, unassigned)	–	–	–	–	–	–	–	–	–	–	–	–	EC50 [1]: 906 nM; Emax [2]: 102%; EC50 [3]: 205 nM
O=C(O)c1ccc2nc(N3CCC(OCc4c(-c5ccccc5OC(F)(F)F)noc4C4CC4)CC3)sc2c1	–	1.2	24	–	382	–	70 (≈ 39.2 µg/mL)	–	37	1	4.57	–	–
O=C(O)c1cc(F)c2nc(N3C4CCC3CC(OCc3c(-c5ccccc5OC(F)F)noc3C3CC3)C4)sc2c1 (stereo not given)	0.4	0.7	11	0.61	2120	0.27	750 (≈ 439 µg/mL)	0.8	14	3.7	3.45	4	–
Cc1cc(C(=O)O)cc2sc(N3C4CCC3CC(OCc3c(-c5ccccc5OC(F)(F)F)noc3C3CC3)C4)nc12 (stereo not given)	< 0.18	0.84	14	< 0.21	86	0.49	< 10	0.82	3	1	0.832	5.5	–
O=C(O)c1ccc2nc(N3C4CCC3CC(OCc3c(-c5ccccc5OC(F)(F)F)noc3C3CC3)C4)sc2c1 (stereo not given)	0.51	1.1	17	< 0.2	173	0.54	110 (≈ 64.4 µg/mL)	0.69	11	1	1.92	5.1	–
COc1cc(C(=O)O)cc2sc(N3C4CCC3CC(OCc3c(-c5ccccc5OC(F)(F)F)noc3C3CC3)C4)nc12 (stereo not given)	0.5	0.26	9	0.64	1990	0.57	75 (≈ 46.2 µg/mL)	0.42	9	0.7	2.67	4.5	–
O=C(O)c1ccc2nc(N3CCC(OCc4c(-c5ccccc5C(F)(F)F)noc4C4CC4)CC3)sc2c1	0.5	–	–	0.38	–	66	131 (≈ 71.2 µg/mL)	70	–	–	–	–	–
O=C(O)c1ccc2nc(N3CCC(OCc4c(-c5c(F)cccc5F)noc4C4CC4)CC3)sc2c1	0.52	–	–	0.27	–	–	169 (≈ 86.5 µg/mL)	88	–	–	–	–	–
O=C(O)c1ccc2nc(N3CC[C@@H](OCc4c(-c5c(Cl)cccc5Cl)noc4C4CC4)C3)sc2c1	–	–	–	–	–	3060	–	9200	–	–	–	–	–
O=C(O)c1ccc2nc(N3CC(OCc4c(-c5ccccc5OC(F)(F)F)noc4C4CC4)C3)sc2c1	–	–	–	–	–	1580	–	8400	–	–	–	–	–
